Laboratory results reported in ChEMBL document CHEMBL4138318, “Discovery of 5-Cyano-6-phenylpyrimidin Derivatives Containing an Acylurea Moiety as Orally Bioavailable Reversal Agents against P-Glycoprotein-Mediated Mutidrug Resistance” (J Med Chem, 2018).
Calls of active or inactive are those of the source. The rule behind the calls is not given here.

Legend:
SW620/AD300 [1] = test: Effect on ABCB1 expression in human SW620/AD300 cells up to 4 uM after 48 hrs by Western blot analysis; type: functional, cell-based
How it was run: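 SW620/AD300 cells exposed to compound at 0, 1, 2 or 4 µM for 48 h, lysed, ultracentrifuged, protein quantified by BCA; equal protein run on SDS-PAGE, wet-transferred to nitrocellulose, primary antibody overnight at 4℃, secondary 2 h at room temperature, enhanced chemiluminescence detection; GAPDH as loading control.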

SW-620 [2] = test: Increase in rhodamine 123 accumulation in human SW620 cells up to 4 uM preincubated for 4 hrs followed by rhodamine 123 addition measured after 30 mins by flow cytometry; type: functional, cell-based
SW620/AD300 [3] = test: Antitumor activity against ABCB1 overexpressing human SW620/AD300 cells xenografted in BALB/c nude mouse assessed as reduction in tumor volume at 20 mg/kg/day, po measured after 21 days; type: functional, organism-based
How it was run: (§1)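 Female BALB/c nude mice (18-20 g, 5-6 weeks) bearing SW620/AD300 xenografts; grouping once tumours reached 100 mm3: saline vehicle […] ip, paclitaxel 5 mg/kg every 3 days ip, test agent 20 mg/kg/day orally, or the combination. Body weight and tumour volume recorded every 2 days over 21 days; tumours excised and weighed at end.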

SW620/AD300 [4] = test: Effect on subcellular localization of ABCB1 in human SW620/AD300 cells at 2 uM after 48 hrs by Hoechst 33258 staining-based immunofluorescence assay; type: functional, cell-based
How it was run: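 About 1×10^4 cells on coverslips incubated with compound 48 h, fixed in 4% paraformaldehyde ≥20 min, blocked 2 h in PBS with 5% BSA, anti-ABCB1 primary overnight at 4℃, Alexa Fluor 488 anti-goat secondary 2 h, nuclei stained with Hoechst 33258 20 min; imaged by laser scanning confocal microscopy.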

SW620/AD300 [5] = test: Antitumor activity against ABCB1 overexpressing human SW620/AD300 cells xenografted in BALB/c nude mouse assessed as reduction in tumor volume at 20 mg/kg/day, po cotreated with 5 mg/kg, ip paclitaxel measured after 21 days; type: functional, organism-based; how it was run: as §1
[6] = target: T1, ATP-dependent translocase ABCB1 (Homo sapiens, UniProt P08183); test: Stimulation of human ABCB1 ATPase activity expressed in high-five insect cell membrane vesicles by colorimetric analysis
How it was run: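 Vanadate-sensitive ABCB1 ATPase activity in High Five insect cell membrane vesicles, measured with a commercial ATPase kit under a modified protocol; compound tested across 0-40 µM; maximal fold stimulation and concentration giving 50% stimulation derived.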

[7] = Cytotoxicity against human SW620/AD300 cells assessed as survival at 2 uM after 72 hrs by MTT assay relative to control; type: cell-based; conditions: read-out: Survival
[8] = target: T1, ATP-dependent translocase ABCB1; test: Inhibition of ABCB1 in human KB-C2 cells assessed as potentiation of vincristine-induced cytotoxicity by measuring fold reduction in vincristine IC50 at 1 uM preincubated for 4 hrs followed by vincristine addition measured after 72 hrs by MTT assay; type: cell-based
[9] = target: T1, ATP-dependent translocase ABCB1; test: Inhibition of ABCB1 in human SW620/AD300 cells assessed as potentiation of paclitaxel-induced cytotoxicity by measuring fold reduction in paclitaxel IC50 at 1 uM after 72 hrs by MTT assay; type: cell-based
How it was run: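 SW620/AD300 cells (~5×10^3/well) treated with graded paclitaxel with or without modulator (2 µM, or 0.5-2 µM in dose series; 0.1% DMSO solvent control) for 72 h; MTT (5 mg/mL stock) added 4 h, absorbance 490 nm. IC50 as mean ± SD of three independent runs; reversal fold = paclitaxel IC50 without/with modulator.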

[10] = target: T1, ATP-dependent translocase ABCB1; test: Inhibition of ABCB1 in human SW620/AD300 cells assessed as intracellular accumulation of paclitaxel up to 4 uM treated at 2 hrs post paclitaxel treatment for 30 mins in paclitaxel free medium by HPLC analysis; type: cell-based; conditions: 0.5 h
How it was run: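 Equal numbers of SW620/AD300 cells loaded with 6 µg/mL paclitaxel 2 h, then held in paclitaxel-free medium with or without compound 30 min at 37℃; cells harvested, disrupted by ultrasound, extracted with ethyl acetate and paclitaxel quantified by HPLC.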

[11] = target: T1, ATP-dependent translocase ABCB1; test: Binding affinity to ABCB1 in human SW620/AD300 cells assessed as thermal stabilization preincubated for 30 mins followed by incubation at 40 to 61 degC for 3 mins by CETSA; type: cell-based; conditions: 0.05 h
How it was run: (§2)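 SW620/AD300 cells lysed by three liquid-nitrogen freeze-thaw cycles; ultracentrifuged supernatant split into compound-treated and solvent-control portions, incubated 30 min at 37℃, aliquoted and heated 3 min at 40, 43, 46, 49, 52, 55, 58 or 61℃; remaining ABCB1 or ABCC1 detected by western blotting.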

[12] = target: T1, ATP-dependent translocase ABCB1; test: Inhibition of ABCB1 in human SW620/AD300 cells assessed as reduction in [3H]-paclitaxel efflux preincubated for 4 hrs followed by [3H]-paclitaxel addition for 2 hrs measured after 120 mins by liquid scintillation counting method; type: cell-based
How it was run: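 After 2 h loading with 0.1 µM [3H]-paclitaxel (following 4 h compound pre-exposure), SW620 or SW620/AD300 cells moved to label-free medium for a 2 h efflux phase; samples taken at 0, 30, 60 and 120 min and radioactivity counted by liquid scintillation. Three independent assays, mean ± SD.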

Cytochrome P450 3A4 = Cytochrome P450 3A4 (Homo sapiens, UniProt P08684); test: Inhibition of recombinant human CYP3A4 in presence of NADPH generating system by fluorescence assay; type: ADME
SW-620 [13] = test: Inhibition of rhodamine 123 efflux in human SW620 cells up to 4 uM preincubated for 4 hrs followed by 30 mins incubation in Rho-123 containing medium and subsequent incubation in Rho-123 free medium up to 120 mins by flow cytometry; type: functional, cell-based
How it was run: (§3)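 Cells loaded with rhodamine 123 as in the accumulation assay (4 h compound pre-exposure, 1 µg/mL dye 30 min, 37℃), then kept in dye-free medium with or without reversal agent for 30, 60, 90 or 120 min at 37℃; intracellular fluorescence read by flow cytometry at 488/530 nm. Three independent experiments.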

[14] = target: T2, Multidrug resistance-associated protein 1 (Homo sapiens, UniProt P33527); test: Binding affinity at ABCC1 in human SW620/AD300 cells assessed as thermal stabilization preincubated for 30 mins followed by incubation 40 to 61 degC for 3 mins by CETSA; type: cell-based; conditions: 0.05 h; how it was run: as §2
[15] = target: T1, ATP-dependent translocase ABCB1; test: Inhibition of ABCB1 in human SW620/AD300 cells assessed as decrease in rhodamine 123 efflux preincubated for 4 hrs followed by 30 mins incubation in Rho-123 containing medium and subsequent incubation in Rho-123 free medium up to 120 mins by flow cytometry; type: cell-based; how it was run: as §3
[16] = target: T2, Multidrug resistance-associated protein 1; test: Inhibition of ABCC1 in human KB-CV60 cells assessed as potentiation of vincristine-induced cytotoxicity by measuring fold reduction in vincristine IC50 at 1 uM preincubated for 4 hrs followed by vincristine addition measured after 72 hrs by MTT assay; type: cell-based
How it was run: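 KB-CV60 and HEK293/ABCC1 cells (transfected line kept in 2 mg/mL G418) given graded vincristine with or without modulator for 72 h; MK571 25 µM reference; viability by MTT read at 490 nm. IC50 from three independent repeats, mean ± SD; reversal fold = vincristine IC50 ratio without/with modulator.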

Mus musculus = test: Toxicity in nude BALB/c mouse xenografted with ABCB1 overexpressing human SW620/AD300 cells assessed as change in body weight at 20 mg/kg/day, po cotreated with 5 mg/kg, ip paclitaxel measured after 21 days; type: organism-based; conditions: in vivo, 504 h; how it was run: as §1

T1 sequence (P08183 whole entry): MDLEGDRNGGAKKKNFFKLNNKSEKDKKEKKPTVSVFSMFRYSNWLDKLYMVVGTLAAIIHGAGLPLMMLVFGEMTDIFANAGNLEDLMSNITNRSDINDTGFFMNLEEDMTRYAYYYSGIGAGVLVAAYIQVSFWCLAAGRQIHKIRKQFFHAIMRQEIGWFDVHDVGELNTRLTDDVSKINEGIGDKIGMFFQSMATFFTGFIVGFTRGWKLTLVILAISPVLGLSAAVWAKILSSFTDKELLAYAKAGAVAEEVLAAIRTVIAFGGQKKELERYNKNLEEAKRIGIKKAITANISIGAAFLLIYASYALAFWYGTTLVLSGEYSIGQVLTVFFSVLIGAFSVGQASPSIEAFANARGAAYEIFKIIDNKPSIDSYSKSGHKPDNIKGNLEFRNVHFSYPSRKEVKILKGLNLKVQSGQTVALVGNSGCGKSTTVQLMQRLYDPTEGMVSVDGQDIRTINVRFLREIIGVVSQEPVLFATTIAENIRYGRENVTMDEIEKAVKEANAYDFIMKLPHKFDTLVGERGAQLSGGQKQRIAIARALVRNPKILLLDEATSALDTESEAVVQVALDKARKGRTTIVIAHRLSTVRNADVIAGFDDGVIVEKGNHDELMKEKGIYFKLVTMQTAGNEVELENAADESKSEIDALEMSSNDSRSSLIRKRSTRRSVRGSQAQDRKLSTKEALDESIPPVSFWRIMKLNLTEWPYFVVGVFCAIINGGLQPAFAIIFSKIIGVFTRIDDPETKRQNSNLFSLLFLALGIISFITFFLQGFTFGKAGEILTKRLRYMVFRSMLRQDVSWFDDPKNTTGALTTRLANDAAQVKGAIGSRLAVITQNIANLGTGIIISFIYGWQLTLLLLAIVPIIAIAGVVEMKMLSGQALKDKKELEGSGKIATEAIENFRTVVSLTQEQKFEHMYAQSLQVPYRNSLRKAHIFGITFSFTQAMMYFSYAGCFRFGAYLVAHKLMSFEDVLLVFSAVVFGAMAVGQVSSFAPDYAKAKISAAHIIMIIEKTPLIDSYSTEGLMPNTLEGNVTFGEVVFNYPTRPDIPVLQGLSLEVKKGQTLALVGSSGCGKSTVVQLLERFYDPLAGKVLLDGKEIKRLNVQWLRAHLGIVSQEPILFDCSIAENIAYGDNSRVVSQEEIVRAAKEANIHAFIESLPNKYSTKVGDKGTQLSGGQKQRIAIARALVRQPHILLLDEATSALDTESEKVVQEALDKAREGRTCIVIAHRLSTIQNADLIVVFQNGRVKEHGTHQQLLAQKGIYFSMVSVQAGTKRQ
T2 sequence (P33527 whole entry): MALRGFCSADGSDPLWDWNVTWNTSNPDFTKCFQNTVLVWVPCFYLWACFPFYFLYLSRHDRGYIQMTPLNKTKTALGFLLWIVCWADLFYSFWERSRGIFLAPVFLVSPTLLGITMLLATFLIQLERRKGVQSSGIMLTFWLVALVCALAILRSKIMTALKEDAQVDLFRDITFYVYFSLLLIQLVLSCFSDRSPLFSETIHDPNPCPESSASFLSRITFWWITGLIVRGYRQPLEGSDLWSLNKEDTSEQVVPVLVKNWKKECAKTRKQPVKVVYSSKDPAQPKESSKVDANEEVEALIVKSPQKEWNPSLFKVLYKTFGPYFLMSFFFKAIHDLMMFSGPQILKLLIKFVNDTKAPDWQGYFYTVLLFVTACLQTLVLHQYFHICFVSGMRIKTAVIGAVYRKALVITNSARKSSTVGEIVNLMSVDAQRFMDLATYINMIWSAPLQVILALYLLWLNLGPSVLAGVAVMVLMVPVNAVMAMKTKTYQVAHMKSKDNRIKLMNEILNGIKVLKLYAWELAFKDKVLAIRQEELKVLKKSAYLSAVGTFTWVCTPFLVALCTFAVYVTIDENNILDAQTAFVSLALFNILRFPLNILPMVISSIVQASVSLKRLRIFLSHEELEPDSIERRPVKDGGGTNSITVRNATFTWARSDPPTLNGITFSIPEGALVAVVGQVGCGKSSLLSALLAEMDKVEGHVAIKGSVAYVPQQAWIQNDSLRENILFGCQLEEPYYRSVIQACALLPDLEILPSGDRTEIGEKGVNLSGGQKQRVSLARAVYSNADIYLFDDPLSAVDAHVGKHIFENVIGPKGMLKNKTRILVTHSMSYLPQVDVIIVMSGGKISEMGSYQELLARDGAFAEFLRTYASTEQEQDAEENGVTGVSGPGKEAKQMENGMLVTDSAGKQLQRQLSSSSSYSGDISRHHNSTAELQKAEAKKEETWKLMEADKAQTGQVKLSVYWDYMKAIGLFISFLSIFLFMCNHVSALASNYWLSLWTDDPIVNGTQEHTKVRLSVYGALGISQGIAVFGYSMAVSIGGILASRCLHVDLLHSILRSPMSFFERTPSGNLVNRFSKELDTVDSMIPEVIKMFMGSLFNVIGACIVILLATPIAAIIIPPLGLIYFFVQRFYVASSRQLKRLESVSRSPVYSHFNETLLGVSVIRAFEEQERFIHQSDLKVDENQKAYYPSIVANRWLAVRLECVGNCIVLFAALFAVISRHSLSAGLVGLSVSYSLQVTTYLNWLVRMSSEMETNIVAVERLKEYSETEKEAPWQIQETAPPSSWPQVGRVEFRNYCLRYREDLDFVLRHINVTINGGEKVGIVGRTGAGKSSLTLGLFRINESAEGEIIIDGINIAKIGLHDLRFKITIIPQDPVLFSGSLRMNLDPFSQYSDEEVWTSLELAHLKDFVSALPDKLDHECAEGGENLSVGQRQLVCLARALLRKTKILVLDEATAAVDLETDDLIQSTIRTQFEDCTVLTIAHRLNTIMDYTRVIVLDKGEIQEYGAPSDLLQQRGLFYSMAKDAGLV
Cytochrome P450 3A4, sequence (P08684 whole entry): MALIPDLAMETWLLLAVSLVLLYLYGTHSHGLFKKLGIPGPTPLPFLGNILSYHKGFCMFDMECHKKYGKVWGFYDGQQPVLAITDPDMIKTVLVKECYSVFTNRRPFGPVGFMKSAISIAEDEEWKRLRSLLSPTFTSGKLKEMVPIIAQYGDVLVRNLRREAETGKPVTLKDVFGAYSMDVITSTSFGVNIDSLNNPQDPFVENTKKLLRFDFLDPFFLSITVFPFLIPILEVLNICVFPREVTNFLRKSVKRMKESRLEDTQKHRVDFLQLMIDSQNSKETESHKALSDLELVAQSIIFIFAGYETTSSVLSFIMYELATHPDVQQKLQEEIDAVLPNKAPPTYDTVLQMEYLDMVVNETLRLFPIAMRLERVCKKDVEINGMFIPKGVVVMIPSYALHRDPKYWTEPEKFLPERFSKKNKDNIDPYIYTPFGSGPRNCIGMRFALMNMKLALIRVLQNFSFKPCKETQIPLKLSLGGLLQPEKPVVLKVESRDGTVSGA

COc1cc(-c2nc(SCC(=O)NC(=O)Nc3ccccn3)nc(Nc3cccc(Cl)c3)c2C#N)cc(OC)c1OC
Activity (SW620/AD300 [1]): inactive | Activity (SW-620 [2]): inactive | Activity (SW620/AD300 [3]): inactive | Activity (SW620/AD300 [4]): inactive | Activity (SW620/AD300 [5]): Active | fold change (FC) [6]: 4.56 | viability at 72 h, 2 µM [7]: > 90% | fold change (FC) [8]: 3.85 | fold change (FC) [9]: 135.03 | inhibition (INH) [10]: Active | Activity [11]: Active | inhibition (INH) [12]: Dose-dependent effect | IC50 (Cytochrome P450 3A4): 17.2 µM | inhibition (SW-620 [13]): inactive | Activity [14]: Not Active | inhibition (INH) [15]: Dose-dependent effect | fold change (FC) [16]: 1.13 | Activity (Mus musculus): Non-Toxic
